Screening data (PubChem)
Compounds with a hit are over-represented: about 1.8% of the library has one in this group of screens.
PG9 binder = binds the HIV-1 gp120 antibody PG9; TR-FRET gp120-PG9 antibody binding; inhibition, % at 6.7 µM; 0.43% of 360,000 active; AID 624416; in the data active = inhibition above about 8.5%
NR2E3 ag-1 = activates human NR2E3 receptor | Q9Y5X4 | CHO-S Gal4-NCOR/VP16-NR2E3 two-hybrid, luciferase | inhibition of corepressor binding, % at 3.98 µM | 0.35% of 360,000 active;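 active = inhibition above the mean of all tested compounds plus 3 SD, cut at about 70% in these data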;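 also: higher means lower luciferase signal from less NR2E3 corepressor binding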
Target sequence (Q9Y5X4 whole entry, looked up, the tested form may be a part): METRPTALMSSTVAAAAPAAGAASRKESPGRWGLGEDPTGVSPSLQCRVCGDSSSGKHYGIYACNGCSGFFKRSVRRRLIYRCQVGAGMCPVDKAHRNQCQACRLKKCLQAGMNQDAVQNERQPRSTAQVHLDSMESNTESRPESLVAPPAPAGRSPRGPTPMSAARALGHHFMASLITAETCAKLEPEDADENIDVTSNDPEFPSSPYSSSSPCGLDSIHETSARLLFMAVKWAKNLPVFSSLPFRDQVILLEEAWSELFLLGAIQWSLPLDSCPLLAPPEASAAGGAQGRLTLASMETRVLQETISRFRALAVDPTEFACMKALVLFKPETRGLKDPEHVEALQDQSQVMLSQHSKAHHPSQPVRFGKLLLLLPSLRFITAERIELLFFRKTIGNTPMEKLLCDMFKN
GalR3 antag = antagonists of human GalR3 | O60755 | HEK293 GalR3-CNG cAMP membrane potential fluorescence; galR3 body fused to GalR1 C-terminus | inhibition, % at 3 µM | 0.44% of 360,000 active;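 active = inhibition above the screen-wide average plus 3 SD, cut at about 13% in these data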;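 also: forskolin and galanin both at EC90 stimulate the cells; cAMP rise reported by CNG channel membrane potential dye signal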
Target sequence (O60755 1-299 limits assumed): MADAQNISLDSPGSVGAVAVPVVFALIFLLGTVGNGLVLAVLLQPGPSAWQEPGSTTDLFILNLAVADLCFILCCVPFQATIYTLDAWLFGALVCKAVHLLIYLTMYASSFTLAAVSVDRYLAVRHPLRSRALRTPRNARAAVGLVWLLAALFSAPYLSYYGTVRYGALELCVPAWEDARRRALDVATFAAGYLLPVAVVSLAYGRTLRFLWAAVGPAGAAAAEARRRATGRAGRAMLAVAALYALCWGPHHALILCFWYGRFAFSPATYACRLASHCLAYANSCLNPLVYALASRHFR
Rev-erbA mod = Rev-erb alpha (human) modulation | activity, % at 10 µM | 0.79% of 370,000 active | Rev-erbα–FITC-DNA binding, fluorescence polarization, 90 min | AID 1259318 | P20393;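 active = activity above about 14%, limit read from the data; passing the limit was not always enough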
NR2E3 ag-2 = agonists of human nuclear receptor NR2E3. GST-NR2E3/biotin-RetCOR TR-FRET, 1536-well. inhibition of corepressor binding, % at 4.78 µM. 0.12% of 320,000 active. AID 2300;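 active = percent inhibition above the cutoff of mean plus 3 SD of all tested compounds, set per screening campaign, cut at about 20% in these data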
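System: GST-tagged NR2E3 plus biotinylated RetCOR corepressor; Buffer or medium: pH 7.5 Tris-based buffer; Probe or stimulus: RetCOR corepressor, biotinylated, 7 nM; Doses: compound at 4.8 µM, single dose; Schedule: 5 h incubation at 4 °C; Technique: time-resolved FRET; Evaluation: percent inhibition of TR-FRET ratio; Replication: one well per compound, singlicate testing.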
PG9 bind confirm = PG9 antibody binding, confirmed; 90% of 1,500 active; shares compounds with PG9 binder; inhibition, % at 6.7 µM; TR-FRET PG9 antibody binding, biochemical; in the data active = inhibition above about 9%
PGV04 counter = counter-screen for PG9 binders: binding control antibody PGV04; shares compounds with PG9 binder; inhibition, % at 6.7 µM; TR-FRET PGV04 antibody-gp120 binding, biochemical; AID 651604; 95% of 1,500 active; in the data active = inhibition above about 9.5%
PG9 binder DR = small molecules binding HIV-1 gp120 antibody PG9 | shares compounds with PG9 binder | TR-FRET PG9 antibody-gp120 binding inhibition | IC50, µM | 95 tested, under 10 active; in the data active = IC50 below about 10 µM
PGV04 binding DR = counter-screen for PG9 binders: binding to control antibody PGV04. 20% of 95 active. AID 651937. TR-FRET binding to control antibody PGV04. shares compounds with PG9 binder. IC50, µM
PG126 binding DR = counter-screen for PG9 binders: binding to control antibody PG126 | TR-FRET binding to antibody PG126, counterscreen | AID 651939 | 20% of 95 active | IC50, µM | shares compounds with PG9 binder
Hits are given with their value; 0 = inactive; - = no result given. Rule as the data show it, unless noted: active = IC50 below about 9 µM; inactive = the rest.

SMILES | PG9 binder | NR2E3 ag-1 | GalR3 antag | Rev-erbA mod | NR2E3 ag-2 | PG9 bind confirm | PGV04 counter | others
CC(=O)c1cn(CC(=O)Nc2ccc(C)cc2)c2ccccc12 | 17 | 0 | 0 | 0 | 0 | 24 | 32
CN(Cc1ccccc1)Cc1cc(=O)oc2ccccc12 | 0 | 0 | 0 | 0 | - | - | -
CCOC(=O)CC(=O)CSc1nc2ccc(C)cc2cc1C#N | 0 | 0 | 0 | 0 | 0 | - | -
CCN(CC)S(=O)(=O)c1ccc(Cl)c(NC(=S)NC(=O)C2CCCC2)c1 | 0 | 0 | 0 | 0 | 0 | - | -
COc1cc([N+](=O)[O-])cc(/C=N/NC(=O)c2cc(C)nc3ccccc23)c1O | 0 | 0 | 0 | 0 | 0 | - | -
COc1ccc(-n2c(SCc3ccc(C#N)cc3)nnc2-c2ccccn2)cc1 | 0 | 0 | 0 | 0 | 0 | - | -
Fc1ccc2nc(-c3ccc(CN4CCC5(CC4)CNc4ccccc45)cc3)c(-c3ccccc3)nc2c1 | 0 | - | 0 | 0 | - | - | -
COc1ccc2c(c1)CNC2CS(=O)(=O)NC1CCCC1 (centres undefined) | - | - | - | 0 | - | - | -
Cc1cc(C=O)c(C)n1-c1ccc(Oc2ccc([N+](=O)[O-])cn2)cc1 | 8.6 | 0 | 0 | 0 | 0 | 10 | 15
O=C(NCCN1CCC(Cc2ccccc2)CC1)C1CCCN(S(=O)(=O)c2cccs2)C1 (centres undefined) | - | - | - | 0 | - | - | -
Cc1noc(C)c1C(=O)Nc1sc2c(c1C(N)=O)CCC2 | 12 | 0 | 0 | 0 | 0 | 0 | 17
COC(=O)c1ccc(OCC(=O)Nc2nn(-c3ccccc3)nc2C(N)=O)cc1 | 12 | 0 | 0 | 0 | 0 | 30 | 34
CCc1ccc([C@H]2[C@@H]3C(=O)C[C@@H]4C(=O)N(CC)C(=O)[C@@H]4[C@@H]3CN2S(=O)(=O)c2ccc(C)cc2)cc1 | 0 | 0 | 0 | 0 | - | - | -
N#Cc1c(-c2ccccc2)nc(SCc2cccc(Cl)c2)[nH]c1=O | 8.7 | 0 | 0 | 0 | 0 | 14 | 21
CCCOc1ccc(C2C(C(=O)c3ccco3)=C(O)C(=O)N2CCCn2ccnc2)cc1 (centres undefined) | 19 | 0 | 0 | 0 | 0 | 24 | 28
COc1ccc(N2CCN(c3ccc(N)cc3C#N)CC2)cc1 | 0 | 0 | 0 | 0 | 0 | - | -
Cc1cccc(C(=O)NCC(=O)OCC(=O)c2ccc(Br)s2)c1 | 8.8 | 0 | 0 | 0 | - | 14 | 21
COc1ccc(OC)c(-c2csc(NC(=O)Cc3ccc(F)cc3)n2)c1 | 0 | 0 | 0 | 0 | 0 | - | -
COC(=O)C1CN(Cc2cn(Cc3ccccc3)nn2)CCS(=O)(=O)N1Cc1ccc(C)cc1 (centres undefined) | - | - | - | 0 | - | - | -
CCCOc1ccc(/C(O)=C2\C(=O)C(=O)N(c3ccccn3)C2c2ccccc2F)cc1C (centres undefined) | 21 | 0 | 0 | 0 | 0 | 17 | 24
Cc1ccccc1NC(=O)c1sc2nc3c(c(-c4ccco4)c2c1N)CCCC3 | 70.5 | 0 | 0 | 0 | 0 | 62.3 | 71.3
c1ccc(Cn2nnc3c(N4CCOCC4)ncnc32)cc1 | 0 | 0 | 0 | 0 | 0 | - | -
CC(=O)c1ccc(NC(=O)COc2ccccc2C(=O)Nc2ccc(C)cn2)cc1 | 26 | 0 | 0 | 0 | 0 | 28 | 42
O=C(Nc1ccc(N2C(=O)CC3(CCCCC3)C2=O)c(Cl)c1)c1ccccn1 | - | - | - | 0 | - | - | -
COc1ccc(Cn2c(=O)[nH]c3cc(C(=O)NCc4ccc5c(c4)OCO5)ccc3c2=O)cc1 | 9.1 | 0 | 0 | - | 0 | 14 | 18
SMILES | PG9 binder | NR2E3 ag-1 | GalR3 antag | Rev-erbA mod | NR2E3 ag-2 | PG9 bind confirm | PGV04 counter | others
O=C(NCCc1c[nH]c2ccccc12)OCc1cn(-c2ccccc2Cl)nn1 | - | - | - | 0 | - | - | -
Cc1ccnc(N2CCC(C(=O)Nc3ccc4c(c3)CCC4)CC2)n1 | 36.6 | 0 | 0 | 0 | 0 | 43.7 | 61.0
O=C(c1ccc2ccccc2c1)c1cccc(F)c1C(=O)O | 13 | 0 | 0 | 0 | - | 12 | 17
O=C(O)c1cc2nc(-c3cccs3)cc(C(F)(F)F)n2n1 | 0 | 0 | 0 | 0 | 0 | - | -
NC1=NC(=Nc2cccc(S(N)(=O)=O)c2)c2ccccc21 | 0 | 0 | 0 | 0 | 0 | - | -
C#CCNC(=O)C[C@H]1C[C@@]2(C(=O)OC)C(=C[C@H](COCc3ccccc3)O[C@@H]2C)N(Cc2ccco2)C1=O | - | - | - | 0 | - | - | -
O=C(NCCN1Cc2ccccc2C1=O)c1cccs1 | 50 | 0 | 0 | 0 | 0 | 10 | 11
Cc1ccc(-c2c(C(=O)Nc3ccccc3C)c(C)[nH]c(=S)c2C#N)o1 | 15 | 0 | 0 | 0 | 0 | 11 | 11
O=C(Cn1cnc2c(OCc3ccccc3)ncnc21)NCc1ccc2[nH]ccc2c1 | 0 | 0 | 0 | 0 | - | - | -
O=C(O)c1ccccc1C(=O)c1cccc2c(Br)cccc12 | 54 | 0 | 0 | 0 | - | 68 | 83
Nc1ccn(C2CCCCO2)c(=O)n1 (centres undefined) | 14 | 0 | 0 | 0 | - | 0 | 0
CC(COc1ccc(Br)cc1)CN1CCC(C(O)(c2ccccc2)c2ccccc2)CC1 (centres undefined) | - | - | - | 0 | - | - | -
COc1ccc(C(=O)CSc2nnc(-c3ccccc3)n2-c2ccc(Cl)cc2)cc1 | - | - | - | 0 | - | - | -
O=C(NCc1ccc(F)c(F)c1)C1CCC(CNS(=O)(=O)c2cccc3cccnc23)CC1 (centres undefined) | - | - | - | 0 | - | - | -
Cc1ccc2c(n1)sc1c(N)ncnc12 | 24 | 0 | 0 | 0 | 0 | 22 | 32
CSCCC(Nc1ncnc2ccc(Br)cc12)C(=O)O (centres undefined) | 13 | 0 | 0 | 0 | 0 | 20 | 20
Cc1ccc(-c2nsc(SCC(=O)NCc3ccc4c(c3)OCO4)n2)cc1 | 16 | 0 | 0 | 0 | 0 | 18 | 21
COc1ccc(Cl)cc1-c1n[nH]c(=S)o1 | 37 | 0 | 0 | 0 | 0 | 36 | 48
